According to ChEMBL document CHEMBL2169746, “Design, synthesis, and antitumor evaluation of 2,4,6-triaryl pyridines containing chlorophenyl and phenolic moiety” (Eur J Med Chem, 2012):

Columns and labels:
T47D = assay: Cytotoxicity against human T47D cells after 2 days by cell counting kit-8 analysis; format: functional, cell-based; details: 48 h
Outline: (§1)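 Cells grown per supplier's instructions, seeded at 2-4 × 10⁴ cells/well and incubated overnight in medium with 10% FBS at 37 °C, 5% CO₂. On day 2, after 4 h FBS starvation, medium was replaced with medium containing graded compound concentrations. Absorbance read at 450 nm. IC50 from a four-parameter logistic fit. Three independent experiments in triplicate, mean ± S.D.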

HCT-15 = assay: Cytotoxicity against human HCT15 cells after 2 days by cell counting kit-8 analysis; format: functional, cell-based; details: HCT-15, 48 h; outline: as §1
DU-145 = assay: Cytotoxicity against human DU145 cells after 2 days by cell counting kit-8 analysis; format: functional, cell-based; details: DU-145, 48 h; outline: as §1
HEK293 = assay: Cytotoxicity against human HEK293 cells after 2 days by cell counting kit-8 analysis; format: cell-based; details: HEK293, 48 h; outline: as §1
[1] = molecular target: DNA topoisomerase 2-alpha (Homo sapiens) (UniProt P11388); assay: Inhibition of human DNA topoisomerase-2alpha-mediated relaxation of supercoiled pBR322 at 20 uM after 30 mins using ethidium bromide staining by agarose gel electrophoresis
Outline: (§2)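 200 ng supercoiled pBR322 with 1 unit human topo IIα, with or without compound. Buffer was 10 mM Tris-HCl pH 7.9, 50 mM NaCl, 5 mM MgCl₂, 1 mM EDTA, 1 mM ATP and bovine serum albumin. Incubated 30 min at 30 °C, stopped with EDTA. Products run on 1% agarose gel, 25 V, 4 h, TAE buffer. Compound stocks 20 mM in DMSO.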

[2] = molecular target: DNA topoisomerase 2-alpha (Homo sapiens) (UniProt P11388); assay: Inhibition of human DNA topoisomerase-2alpha-mediated relaxation of supercoiled pBR322 at 100 uM after 30 mins using ethidium bromide staining by agarose gel electrophoresis; outline: as §2
[3] = molecular target: T1, DNA topoisomerase 1 (Homo sapiens) (UniProt P11387); assay: Inhibition of recombinant human DNA topoisomerase-1-mediated relaxation of supercoiled pBR322 at 20 uM after 30 mins using ethidium bromide staining by agarose gel electrophoresis
T1 sequence (whole entry): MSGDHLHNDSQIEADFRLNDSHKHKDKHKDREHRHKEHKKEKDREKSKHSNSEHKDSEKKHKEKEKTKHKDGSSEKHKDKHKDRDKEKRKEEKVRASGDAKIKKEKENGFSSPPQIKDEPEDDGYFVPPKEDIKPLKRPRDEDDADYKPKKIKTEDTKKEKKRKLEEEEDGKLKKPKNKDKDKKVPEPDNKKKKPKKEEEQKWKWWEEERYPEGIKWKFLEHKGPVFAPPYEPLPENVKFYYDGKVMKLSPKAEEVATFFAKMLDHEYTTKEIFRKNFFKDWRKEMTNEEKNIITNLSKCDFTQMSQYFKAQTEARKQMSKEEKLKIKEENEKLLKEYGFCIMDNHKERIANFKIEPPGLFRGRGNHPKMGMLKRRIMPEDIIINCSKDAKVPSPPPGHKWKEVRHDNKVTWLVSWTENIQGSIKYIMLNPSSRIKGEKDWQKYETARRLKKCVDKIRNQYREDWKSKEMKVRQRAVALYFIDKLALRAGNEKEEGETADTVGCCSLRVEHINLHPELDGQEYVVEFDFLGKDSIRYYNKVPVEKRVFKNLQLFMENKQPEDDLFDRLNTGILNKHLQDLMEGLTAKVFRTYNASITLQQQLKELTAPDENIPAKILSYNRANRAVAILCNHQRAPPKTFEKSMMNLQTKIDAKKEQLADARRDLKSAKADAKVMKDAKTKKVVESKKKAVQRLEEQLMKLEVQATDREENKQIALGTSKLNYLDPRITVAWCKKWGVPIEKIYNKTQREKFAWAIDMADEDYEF
Outline: (§3)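 Compounds from 20 mM DMSO stocks. 100 ng pBR322 plasmid DNA with 1 unit recombinant human topo I, with or without compound, 37 °C for 30 min. Relaxation buffer was 10 mM Tris-HCl pH 7.9, 150 mM NaCl, 0.1% BSA, 1 mM spermidine. Relaxation of supercoiled DNA assessed by gel imaging.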

[4] = molecular target: T1, DNA topoisomerase 1 (Homo sapiens); assay: Inhibition of recombinant human DNA topoisomerase-1-mediated relaxation of supercoiled pBR322 at 100 uM after 30 mins using ethidium bromide staining by agarose gel electrophoresis; outline: as §3

Sequence of DNA topoisomerase 2-alpha (Homo sapiens) (P11388 whole entry): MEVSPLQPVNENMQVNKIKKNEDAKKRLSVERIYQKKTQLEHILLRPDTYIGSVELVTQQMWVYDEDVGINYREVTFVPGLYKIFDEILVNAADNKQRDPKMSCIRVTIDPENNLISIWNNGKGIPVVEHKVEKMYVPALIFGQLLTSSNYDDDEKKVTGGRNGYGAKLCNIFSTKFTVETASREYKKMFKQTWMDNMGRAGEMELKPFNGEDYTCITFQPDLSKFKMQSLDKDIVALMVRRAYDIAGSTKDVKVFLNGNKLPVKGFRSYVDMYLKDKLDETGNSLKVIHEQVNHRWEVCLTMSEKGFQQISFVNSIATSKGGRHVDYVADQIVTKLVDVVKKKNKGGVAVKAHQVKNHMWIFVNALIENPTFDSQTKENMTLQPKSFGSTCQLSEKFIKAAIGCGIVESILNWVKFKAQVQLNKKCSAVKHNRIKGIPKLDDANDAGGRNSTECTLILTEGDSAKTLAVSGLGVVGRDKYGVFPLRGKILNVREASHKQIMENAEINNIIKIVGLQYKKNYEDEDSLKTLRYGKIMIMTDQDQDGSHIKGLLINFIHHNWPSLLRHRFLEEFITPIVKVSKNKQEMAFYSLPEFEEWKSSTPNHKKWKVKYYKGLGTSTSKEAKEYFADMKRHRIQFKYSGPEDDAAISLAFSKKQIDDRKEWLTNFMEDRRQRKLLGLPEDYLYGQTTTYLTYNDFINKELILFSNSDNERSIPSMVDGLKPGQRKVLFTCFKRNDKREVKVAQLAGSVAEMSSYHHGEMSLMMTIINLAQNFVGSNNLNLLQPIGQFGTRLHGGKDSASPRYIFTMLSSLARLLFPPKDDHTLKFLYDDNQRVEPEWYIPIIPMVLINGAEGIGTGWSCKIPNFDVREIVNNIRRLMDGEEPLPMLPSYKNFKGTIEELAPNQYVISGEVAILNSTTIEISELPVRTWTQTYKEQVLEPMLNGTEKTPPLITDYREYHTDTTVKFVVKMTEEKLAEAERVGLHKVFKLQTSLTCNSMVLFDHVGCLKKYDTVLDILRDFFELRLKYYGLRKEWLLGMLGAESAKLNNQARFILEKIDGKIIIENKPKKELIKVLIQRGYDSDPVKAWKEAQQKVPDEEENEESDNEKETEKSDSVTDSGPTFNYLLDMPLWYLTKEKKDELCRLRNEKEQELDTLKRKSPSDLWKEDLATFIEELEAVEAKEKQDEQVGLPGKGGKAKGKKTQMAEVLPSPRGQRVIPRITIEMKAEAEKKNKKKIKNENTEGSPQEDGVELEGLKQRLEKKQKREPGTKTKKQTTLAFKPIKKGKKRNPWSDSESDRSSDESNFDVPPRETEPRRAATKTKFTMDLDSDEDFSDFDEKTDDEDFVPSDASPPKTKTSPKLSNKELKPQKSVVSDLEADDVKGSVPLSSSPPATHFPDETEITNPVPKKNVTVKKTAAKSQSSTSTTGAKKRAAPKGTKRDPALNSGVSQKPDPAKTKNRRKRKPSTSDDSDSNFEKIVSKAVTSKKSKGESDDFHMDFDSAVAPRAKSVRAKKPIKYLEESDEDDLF

Compound	inhibition [1] [%]	inhibition [2] [%]	inhibition [3] [%]	inhibition [4] [%]	IC50 (T47D) [µM]	IC50 (HCT-15) [µM]	IC50 (DU-145) [µM]	IC50 (HEK293) [µM]
Oc1ccc(-c2cc(-c3cccc(Cl)c3)nc(-c3cccs3)c2)cc1	0	72.4	0	52.4	5.35	5.05	5.74	2.72
Oc1ccc(-c2cc(-c3ccc(Cl)cc3)nc(-c3ccsc3)c2)cc1	67.1	83.6	30.7	47.7	5.49	6.24	6.94	4.86
Oc1ccc(-c2cc(-c3ccccc3)nc(-c3ccccc3Cl)c2)cc1	5.5	77.5	–	13.6	5.46	4.99	2.8	3.93
Oc1ccc(-c2cc(-c3ccco3)nc(-c3ccccc3Cl)c2)cc1	7.7	77.8	–	3.9	5.48	5.46	5.3	4.31

Further lines, with some results ahead:

inhibition [1] [%]	inhibition [2] [%]	inhibition [3] [%]	inhibition [4] [%]	Compound	IC50 (T47D) [µM]	IC50 (HCT-15) [µM]	IC50 (DU-145) [µM]	IC50 (HEK293) [µM]
13.1	59.4	0	30	Oc1cccc(-c2cc(-c3ccc(Cl)cc3)nc(-c3ccccn3)c2)c1	13.9	13.5	8.09	14
0	67.5	0	59.4	Oc1ccc(-c2cc(-c3cccc(Cl)c3)nc(-c3ccccn3)c2)cc1	27.9	28.2	35.2	25.4
22	77.2	0	38.8	Oc1ccc(-c2cc(-c3ccc(Cl)cc3)nc(-c3cccs3)c2)cc1	6.45	6.47	7.66	4.52
0	46.9	0	55.2	Oc1ccc(-c2cc(-c3cccnc3)nc(-c3cccc(Cl)c3)c2)cc1	25.7	21.3	22.9	25.7
44.6	80.9	55.2	68	Oc1ccc(-c2cc(-c3ccccc3)nc(-c3ccc(Cl)cc3)c2)cc1	4.27	6.92	7.27	4.81
